One data set concerns A549. Put plainly: In vitro cytotoxicity against A-549 (human lung carcinoma) cell line. The class given is functional, cell-based. In a few lines:
(§1)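 Growth-inhibition screen adapted from Bergeron et al. Cells were kept in exponential growth in EMEM with 5% FCS, 10^-2 M sodium bicarbonate, penicillin G and streptomycin (0.1 g/L each) and 2.0 mM L-glutamine. P-388 was grown as a suspension and seeded at 1 × 10^4 cells/well. A-549 and HT-29 were grown as monolayers and seeded at 2 × 10^4 cells/well.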

Data set [1] in a line: pKa value was determined by differential pulse polarography. It counts as physicochemical.
The next data set concerns HT-29. Put plainly: In vitro cytotoxicity against HT-29 (human colon) cell line. The class given is functional, cell-based. A digest of the protocol:
as §1

The next data set relates to P388. The data set can be described thus: In vitro cytotoxicity against P-388 (mouse leukemia) cell line. The class given is functional, cell-based. In a few lines:
as §1

Structures are written as SMILES. A value given as a limit tells only on which side of the number the result lay.

As a reminder, the IC50 is the concentration needed to halve the response being measured. A low value points to greater potency in that assay. Broadly, the pKa is the negative logarithm of the acid dissociation constant. Read a high pKa as a weaker acid or stronger base. For the compound `CCN(CC)CCCNc1c2cc(C)ccc2nc2sc(SC)nc12`, the 50% inhibitory concentration (IC50) in the data set on A549, in the data set with HT-29 and with P388 was 5.4 µM throughout. For the same compound, the pKa in data set [1] was found to be 7.9.
For the compound `CCN(CC)CCNc1nc2c(O)c3cc(C)ccc3nc2s1`, the IC50 in the data set on A549 was 5.6 µM; in the data set on HT-29 it was 3.3 µM; with P388, 3.3 µM. In data set [1], this compound displayed a pKa of 8.4.
On to `CN1CCN(c2nc3c(O)c4ccccc4nc3s2)CC1`, for which the 50% inhibitory concentration (IC50) in the data set on A549, in the data set with HT-29 and in the data set with P388 was 18.8 µM each time. The compound further gave a pKa in data set [1] of 8.6.
On to `Cc1ccc2nc3sc(N4CCN(C)CC4)nc3c(O)c2c1`, for which the IC50 in the data set with A549 amounted to 29.6 µM; in the data set on HT-29 it was 17 µM; in the data set with P388 it was 16.9 µM. The pKa in data set [1] came out at 10.
For the compound `Cc1ccc2nc3sc(Cl)nc3c(O)c2c1`, the IC50 in the data set on A549, in the data set with HT-29 and in the data set with P388 was 34.6 µM throughout. Moreover, the pKa in data set [1] stood at 5.
As for `Oc1c2cc(F)ccc2nc2sc(Cl)nc12`, the IC50 in the data set on A549, in the data set with HT-29 and in the data set with P388 was 7.4 µM each time. Moreover, the pKa in data set [1] came out at 4.9.
`CSc1nc2c(O)c3cc(F)ccc3nc2s1`: the 50% inhibitory concentration (IC50) in the data set with A549, with HT-29 and in the data set with P388 was greater than 66.1 µM in each case. In data set [1], this compound returned a pKa of 5.7.
For `CCN(CC)CCNc1nc2c(O)c3ccccc3nc2s1`, the half-maximal inhibitory concentration (IC50) in the data set with A549 is 7.22 µM; with HT-29, 7.22 µM; with P388, 5.76 µM. Moreover, in data set [1], the pKa was found to be 9.3.
In the case of `CS(=O)(=O)c1nc2c(O)c3ccccc3nc2s1`, the IC50 in the data set on A549, with HT-29 and with P388 was 32.4 µM in each case. In addition, the pKa in data set [1] was found to be 5.2.
On to `CN1CCN(c2nc3c(O)c4cc(F)ccc4nc3s2)CC1`, for which the IC50 with A549, in the data set on HT-29 and with P388 was greater than 56.4 µM each time. In data set [1], this compound yielded a pKa of 8.
Turning to `CSc1nc2c(O)c3ccccc3nc2s1`, the concentration for half-maximal inhibition (IC50) with A549, in the data set with HT-29 and in the data set on P388 was greater than 70.2 µM throughout. Also, the pKa in data set [1] turned out to be 5.9.
As to `CS(=O)(=O)c1nc2c(O)c3cc(F)ccc3nc2s1`, the IC50 with A549, in the data set with HT-29 and with P388 was 6 µM each time. In data set [1], this compound came in with a pKa of 5.5.
With `CCN(CC)CCCNc1c2ccccc2nc2sc(SC)nc12`, the IC50 in the data set with A549, with HT-29 and with P388 was 6 µM throughout. The pKa in data set [1] amounted to 7.5.
On to `CSc1nc2c(O)c3cc(C)ccc3nc2s1`, for which the IC50 in the data set with A549, in the data set with HT-29 and in the data set on P388 was greater than 66.9 µM throughout. The compound further registered a pKa in data set [1] of 4.6.
For the compound `CSc1nc2c(N(C)CCCN(C)C)c3ccccc3nc2s1`, the IC50 in the data set on A549, in the data set with HT-29 and in the data set on P388 was 12.1 µM throughout. Also, the pKa in data set [1] is 6.5.
As to `CCN(CC)CCNc1nc2c(O)c3cc(F)ccc3nc2s1`, the IC50 in the data set with A549 turned out to be 2.9 µM; in the data set on HT-29 it was 5 µM; in the data set on P388, 1.65 µM. For the same compound, the pKa in data set [1] stood at 8.3.
In the case of `Oc1c2ccccc2nc2sc(Cl)nc12`, the IC50 in the data set with A549 worked out at 11.6 µM; in the data set with HT-29 it was 11.6 µM; with P388 it was 5.3 µM. This compound showed a pKa in data set [1] of 5.9.
Consider `Cc1ccc2nc3sc(S(C)(=O)=O)nc3c(O)c2c1`, for which the IC50 in the data set with A549, in the data set with HT-29 and in the data set on P388 was greater than 60.4 µM in each case. In data set [1], the pKa was determined as 4.

Source of the values: ChEMBL document CHEMBL1129951, “Synthesis and antitumor evaluation of new thiazolo[5,4-b]quinoline derivatives” (J Med Chem, 1997).
